Active and inactive are the calls of the source. The calls are words filed in the database; no cut-off is given here.
Columns and labels:
Plasmodium falciparum [1] = assay: Antiplasmodial activity against artemisinin-tolerant Plasmodium falciparum F32-Tanzania assessed as time required to reach 5% parasitaemia at 70 uM treated for 48 hrs; assay type: functional
In short: (§1)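 Sorbitol-synchronized ring cultures (5% parasitemia, 2.5% hematocrit) in O+ human RBCs, RPMI with 5% human serum, 37°C, 5% CO2. Medium was swapped for artemisinin-containing medium for 48 or 96 h, then washed out and culture resumed drug-free. Parasitemia was tracked to record days to reach 5%; cultures with no parasites by day 21 were scored as no recovery. Runs were done at least three times, except 48 h/70 μM and the 96 h conditions, which were done once.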

Plasmodium falciparum [2] = assay: Antiplasmodial activity against Plasmodium falciparum F32-Tanzania assessed as inhibition of parasite growth at 1 uM treated for 96 hrs; assay type: functional, organism-based; in short: as §1
Plasmodium falciparum [3] = assay: Antiplasmodial activity against artemisinin-tolerant Plasmodium falciparum F32-Tanzania assessed as time required to reach 5% parasitaemia at 18 uM treated for 48 hrs; assay type: functional; in short: as §1
Plasmodium falciparum [4] = assay: Antiplasmodial activity against Plasmodium falciparum F32-Tanzania assessed as time required to reach 5% parasitaemia at 18 uM treated for 48 hrs; assay type: functional; in short: as §1
Plasmodium falciparum [5] = assay: Antiplasmodial activity against Plasmodium falciparum F32-Tanzania assessed as inhibition of parasite growth at 70 uM treated for 48 hrs; assay type: functional, organism-based; in short: as §1
Plasmodium falciparum [6] = assay: Antiplasmodial activity against artemisinin-tolerant Plasmodium falciparum F32-Tanzania assessed as decrease in appearance of late-stage parasites at 9 uM measured after 24 hrs of drug removal by FACS analysis; assay type: functional, organism-based
In short: (§2)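 Samples were stained with DAPI (1 μg/ml) and analysed immediately by flow cytometry (400,000 events). Gates were calibrated with uninfected RBCs, sorbitol-synchronized rings, and magnetically isolated trophozoites and schizonts.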

Plasmodium falciparum [7] = assay: Antiplasmodial activity against artemisinin-tolerant Plasmodium falciparum F32-Tanzania assessed as decrease in occurrence of normal parasite cell cycle at 9 uM measured after 24 to 30 hrs of drug removal by rhodamine 123 staining; assay type: functional, organism-based
In short: (§3)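 Infected RBCs were stained with R123 (1 μg/ml in RPMI, 37°C, 5 min), washed, and incubated 30 min under culture conditions. Nuclei were counterstained with DAPI (1 μg/ml, 37°C, 20 min). Thin smears were read the same day by epifluorescence; R123-positive (polarized mitochondria) parasites were scored as viable.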

Plasmodium falciparum [8] = assay: Antiplasmodial activity against artemisinin-tolerant Plasmodium falciparum F32-Tanzania assessed as time required to reach 5% parasitaemia at 0.1 uM treated for 96 hrs; assay type: functional; in short: as §1
Plasmodium falciparum [9] = assay: Antiplasmodial activity against artemisinin-tolerant Plasmodium falciparum F32-Tanzania assessed as decrease in appearance of late trophozoites at 9 uM measured after 24 to 30 hrs of drug removal by rhodamine 123 staining; assay type: functional, organism-based; in short: as §3
Plasmodium falciparum [10] = assay: Antiplasmodial activity Plasmodium falciparum F32-Tanzania assessed as decrease in appearance of mature parasite forms at 9 uM measured after 24 to 30 hrs of drug removal by rhodamine 123 staining; assay type: functional, organism-based; in short: as §3
Plasmodium falciparum [11] = assay: Antiplasmodial activity against Plasmodium falciparum F32-Tanzania assessed as inhibition of parasite growth at 0.1 uM treated for 96 hrs; assay type: functional, organism-based; in short: as §1
Plasmodium falciparum [12] = assay: Antiplasmodial activity Plasmodium falciparum F32-Tanzania assessed as decrease in appearance of parasite quiescent rings at 9 uM after 48 hrs by rhodamine 123 staining; assay type: functional, organism-based; in short: as §3
Plasmodium falciparum [13] = assay: Antiplasmodial activity against artemisinin-tolerant Plasmodium falciparum F32-Tanzania assessed as parasitaemia at 9 uM after 48 hrs by rhodamine 123 staining; assay type: functional; in short: as §3
Plasmodium falciparum [14] = assay: Antiplasmodial activity against artemisinin-tolerant Plasmodium falciparum F32-Tanzania assessed as inhibition of parasite growth at 9 uM measured after 24 to 30 hrs of drug removal by FACS analysis in presence of sorbitol; assay type: functional, organism-based
Plasmodium falciparum [15] = assay: Antiplasmodial activity against artemisinin-tolerant Plasmodium falciparum F32-Tanzania assessed as decrease in appearance of late schizonts at 9 uM measured after 24 to 30 hrs of drug removal by rhodamine 123 staining; assay type: functional, organism-based; in short: as §3
Plasmodium falciparum [16] = assay: Antiplasmodial activity against artemisinin-tolerant Plasmodium falciparum F32-Tanzania assessed as decrease in appearance of late-stage parasites at 9 uM after 48 hrs by FACS analysis; assay type: functional, organism-based; in short: as §2
Plasmodium falciparum [17] = assay: Antiplasmodial activity against artemisinin-tolerant Plasmodium falciparum F32-Tanzania assessed as time required to reach 5% parasitaemia at 1 uM treated for 96 hrs; assay type: functional; in short: as §1
Plasmodium falciparum [18] = assay: Antiplasmodial activity against artemisinin-tolerant Plasmodium falciparum F32-Tanzania assessed as decrease in parasite recovery time at 9 uM treated for 48 hrs in presence of 0.5 uM MDR1 inhibitor penfluridol; assay type: functional, organism-based
Plasmodium falciparum [19] = assay: Antiplasmodial activity against Plasmodium falciparum F32-Tanzania assessed as time required to reach 5% parasitaemia at 9 uM treated for 48 hrs; assay type: functional; in short: as §1
Plasmodium falciparum [20] = assay: Antiplasmodial activity against artemisinin-tolerant Plasmodium falciparum F32-Tanzania assessed as decrease in appearance of late trophozoites at 9 uM after 24 hrs by rhodamine 123 staining; assay type: functional, organism-based; in short: as §3
Plasmodium falciparum [21] = assay: Antiplasmodial activity against artemisinin-tolerant Plasmodium falciparum F32-Tanzania assessed as inhibition of parasite growth at 9 uM after 48 hrs by FACS analysis in presence of sorbitol; assay type: functional, organism-based
Plasmodium falciparum [22] = assay: Antiplasmodial activity against Plasmodium falciparum F32-Tanzania assessed as inhibition of parasite growth at 35 uM treated for 48 hrs; assay type: functional, organism-based; in short: as §1
Plasmodium falciparum [23] = assay: Antiplasmodial activity against artemisinin-tolerant Plasmodium falciparum F32-Tanzania assessed as decrease in appearance of late-stage parasites at 9 uM after 24 hrs by FACS analysis; assay type: functional, organism-based; in short: as §2
Plasmodium falciparum [24] = assay: Antiplasmodial activity against artemisinin-tolerant Plasmodium falciparum F32-Tanzania assessed as decrease in appearance of late trophozoites at 9 uM after 48 hrs by rhodamine 123 staining; assay type: functional, organism-based; in short: as §3
Plasmodium falciparum [25] = assay: Antiplasmodial activity against artemisinin-tolerant Plasmodium falciparum F32-Tanzania assessed as time required to reach 5% parasitaemia at 35 uM treated for 48 hrs; assay type: functional; in short: as §1
Plasmodium falciparum [26] = assay: Antiplasmodial activity against artemisinin-tolerant Plasmodium falciparum F32-Tanzania assessed as time required to reach 5% parasitaemia at 9 uM treated for 48 hrs; assay type: functional; in short: as §1
Plasmodium falciparum [27] = assay: Antiplasmodial activity against artemisinin-tolerant Plasmodium falciparum F32-Tanzania assessed as time required to reach 5% parasitaemia at 2.6 uM treated for 48 hrs; assay type: functional
In short: (§4)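 Sorbitol-synchronized ring-stage cultures at 5% parasitemia and 2.5% hematocrit in human O+ erythrocytes, in RPMI with human serum at 37°C under 5% CO2. Drug-containing medium for 48 h, then RPMI wash and return to drug-free culture. Endpoint was days to reach 5% parasitemia, followed up to 21 days. Three or more independent experiments; mean ± SD.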

Plasmodium falciparum [28] = assay: Antiplasmodial activity against Plasmodium falciparum F32-Tanzania assessed as time required to reach 5% parasitaemia at 2.6 uM treated for 48 hrs; assay type: functional; in short: as §4
Plasmodium falciparum [29] = assay: Antiplasmodial activity against Plasmodium falciparum F32-Tanzania assessed as time required to reach 5% parasitaemia at 0.2 uM treated for 48 hrs; assay type: functional; in short: as §4
Plasmodium falciparum [30] = assay: Antiplasmodial activity against artemisinin-tolerant Plasmodium falciparum F32-Tanzania assessed as time required to reach 5% parasitaemia at 0.2 uM treated for 48 hrs; assay type: functional; in short: as §4

In the case of C[C@@H]1CC[C@H]2[C@@H](C)C(=O)O[C@@H]3O[C@@]4(C)CC[C@@H]1[C@]32OO4 [ARTEMISININ], the Time (Plasmodium falciparum [1]) is reported as 17 days, the inhibition (Plasmodium falciparum [2]) is reported as “Active” and the Time (Plasmodium falciparum [3]) is reported as 7 days. The Time (Plasmodium falciparum [4]) was “<=17 day”, the inhibition (Plasmodium falciparum [5]) was “Active” and the Activity (Plasmodium falciparum [6]) was “inactive”. For the same molecule, the Activity (Plasmodium falciparum [7]) was “inactive”, the Time (Plasmodium falciparum [8]) was 15 days and the Activity (Plasmodium falciparum [9]) was “inactive”. For the same molecule, the Activity (Plasmodium falciparum [10]) was “Active”, the inhibition (Plasmodium falciparum [11]) was “Active” and the Activity (Plasmodium falciparum [12]) was “Active”. The Activity (Plasmodium falciparum [13]) was 0.1%, the inhibition (Plasmodium falciparum [14]) was “Active” and the Activity (Plasmodium falciparum [15]) was “inactive”. For the same molecule, the Activity (Plasmodium falciparum [16]) was “Active”, the Time (Plasmodium falciparum [17]) was 16 days and the Activity (Plasmodium falciparum [18]) was “Active”. For the same molecule, the Time (Plasmodium falciparum [19]) was 16 days, the Activity (Plasmodium falciparum [20]) was “Active” and the inhibition (Plasmodium falciparum [21]) was “Active”. The inhibition (Plasmodium falciparum [22]) was “Active”, the Activity (Plasmodium falciparum [23]) was “Active” and the Activity (Plasmodium falciparum [24]) was “Active”. For the same molecule, the Time (Plasmodium falciparum [25]) was 11 days and the Time (Plasmodium falciparum [26]) was 6 days.
Molecule C[C@H]1[C@H](OC(=O)CCC(=O)O)O[C@@H]2O[C@@]3(C)CC[C@H]4[C@H](C)CC[C@@H]1[C@@]24OO3 [ARTESUNATE] has a Time (Plasmodium falciparum [27]) of 6 days, a Time (Plasmodium falciparum [28]) of 14 days and a Time (Plasmodium falciparum [19]) of 15 days. For the same molecule, the Time (Plasmodium falciparum [26]) was 8 days.
In the case of CCN(CC)CCCC(C)Nc1ccnc2cc(Cl)ccc12 (configuration not stated) [CHLOROQUINE], the Time (Plasmodium falciparum [29]) is reported as 14 days and the Time (Plasmodium falciparum [30]) is reported as 14 days.
